GRIN3A LBD mod = modulators (binders) of human NR3A ligand-binding domain | AID 1259313 | NR3A LBD differential scanning fluorimetry, Tm shift; 0% = protein alone, 100% = glycine-bound protein | 340,000 compounds, 2.5% hits | Tm shift relative to glycine control, % at 25 µM;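 active means melting temperature shift of at least 10% of the positive control shift, at one fixed dose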
SENP1 FRET inh = inhibitors of human SENP1 SUMO protease catalytic domain; recombinant SENP1 catalytic domain, CyPet-SUMO1-YPet FRET cleavage; Q9P0U3; AID 624204; 360,000 compounds, 0.21% hits; inhibition, % at 10 µM;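 active means inhibition at least 30% at 10 µM, raw YFP signal under a set limit, fluorescence ratio 0.5 to 1.5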;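 further: 0% = enzyme with DMSO and 100% = no enzyme wells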
Target sequence (Q9P0U3 419-644 limits assumed): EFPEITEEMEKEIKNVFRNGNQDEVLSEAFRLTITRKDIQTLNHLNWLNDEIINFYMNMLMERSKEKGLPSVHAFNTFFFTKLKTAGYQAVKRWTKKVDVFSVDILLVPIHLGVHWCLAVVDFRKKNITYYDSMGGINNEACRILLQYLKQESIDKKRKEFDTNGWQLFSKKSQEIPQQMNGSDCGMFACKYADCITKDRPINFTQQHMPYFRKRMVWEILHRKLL
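system = hSENP1 catalytic domain, recombinant | reagent = SFCypet-SUMO1-SFYpet substrate at 25 nM | doses = one dose per compound, 10 µM, 0.5% DMSO | incubation = enzyme reaction for 50 min at room temperature, dark | measured by = FRET, CFP and YFP emission | controls = no-enzyme low, enzyme-DMSO high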
MPTP block = inhibitors of mitochondrial permeability transition pore. isolated mouse mitochondria, Ca2+ swelling absorbance, 30 min. inhibition, % at 10 µM. 360,000 compounds, 1.4% hits;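 active means inhibition of 50% or more, scaled per plate between neutral and stimulator controls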;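 further: 0% = DMSO wells given calcium and 100% = 1 mM EGTA wells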
EBI2 block = blocks human EBI2 receptor beta-arrestin signaling | inhibition, % at 5 µM | P32249 | EBI2 beta-arrestin recruitment, luminescence, 7a,25-OHC stimulated | 360,000 compounds, 0.81% hits; in the data active means inhibition above about 38%;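 further: enzyme fragment complementation signal reports receptor beta-arrestin coupling in cells; 0% = agonist plus DMSO wells and 100% = wells without agonist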
Target sequence (P32249 whole entry, looked up, the tested form may be a part): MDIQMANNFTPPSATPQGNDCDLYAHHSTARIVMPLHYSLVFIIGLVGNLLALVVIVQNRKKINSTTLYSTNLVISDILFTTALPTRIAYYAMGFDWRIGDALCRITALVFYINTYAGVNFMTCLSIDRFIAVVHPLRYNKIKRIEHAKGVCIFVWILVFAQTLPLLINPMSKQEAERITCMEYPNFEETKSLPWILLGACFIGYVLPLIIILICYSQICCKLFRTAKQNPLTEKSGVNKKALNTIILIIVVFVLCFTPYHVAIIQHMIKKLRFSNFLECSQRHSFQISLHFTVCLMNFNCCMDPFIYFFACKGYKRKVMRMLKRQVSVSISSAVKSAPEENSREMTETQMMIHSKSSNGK
EBI2 antag conf = EBI2 (human) antagonism, single concentration confirmation | EBI2 beta-arrestin luminescence, 7a,25-OHC antagonism | 2,400 compounds, 29% hits | inhibition, % at 5 µM | shares compounds with EBI2 block;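 active means inhibition of at least 50%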
EBI2 ag = counter-screen for EBI2 antagonists: EBI2 agonist activity. 2,400 tested, under 10 active. EBI2-expressing cells, agonist mode, luminescence, 60 min; 0% vehicle, 100% 7α,25-dihydroxycholesterol control. activation, % at 5 µM. AID 652000. shares compounds with EBI2 block;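 active means activation of at least 50%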
bGal counter = inhibits E. coli beta-galactosidase, counter-screen for EBI2 antagonists. shares compounds with EBI2 block. purified beta-galactosidase, luminescent Galacton Star, 15 min. inhibition, % at 5 µM. 2,400 compounds, 1% hits;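 active means replicate-average signal at least 3 plate SD below neutral wells, shown as high inhibition, flagging enzyme-inhibiting false positives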;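 further: 0% = DMSO wells with enzyme and 100% = wells lacking enzyme; higher means stronger loss of beta-gal luminescence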
* hit, by the source's call; nt = no result given. In the library only some 4.4% were active in any assay of this set; here they are far more common.

SMILES	GRIN3A LBD mod	SENP1 FRET inh	MPTP block	EBI2 block	EBI2 antag conf	EBI2 ag	bGal counter
CCOC(=O)C1CCCCN1C(=O)c1ccc2nc(Cc3ccc(OC)cc3)oc2c1 (centres undefined)	0	-2	1	61*	49	0	3
CC(C)(C)C1CCc2onc(C(=O)Nc3cnn(Cc4ccc(F)cc4)c3)c2C1 (centres undefined)	0	2	2	44*	8	-2	-7
CN(c1ccc(C(=O)Nc2ccc(Cl)cn2)cc1)S(=O)(=O)c1ccccc1	-1	0	-2	50*	56*	0	4
O=C(NCCc1ccc(Cl)cc1)C1CCN(S(=O)(=O)c2ccc(Br)s2)CC1	-4	0	-3	51*	11	-1	-10
Cc1sc(N/N=C/c2cccs2)nc1-c1ccccc1	-7	-13	3	11	nt	nt	nt
Cc1cc(C)c2c(N)c(C(=O)Nc3ncc(C)s3)sc2n1	-8	-20	0	-6	nt	nt	nt
COc1cc(-c2nc3cc(C)ccn3c2NC2CCCCC2)ccc1-c1ccc(C(C)=O)cc1	-6	25	1	59*	46	-2	-2
CC1CCN(S(=O)(=O)N2CCC(C(=O)NCc3ccc(F)cc3Cl)CC2)CC1	nt	2	0	-7	nt	nt	nt
COc1ccc(C(=O)/C=C2/C(=O)Nc3ccccc32)cc1OC	8	-7	0	48*	48	0	-12
COc1ccc(S(=O)(=O)N2CCOCC2)cc1NC(=O)CSc1ncccn1	0	-1	-1	-5	nt	nt	nt
CCOc1ccc(NS(=O)(=O)c2ccc(NS(C)(=O)=O)cc2)cc1	0	1	-6	2	nt	nt	nt
Cc1ccc(OCC(=O)NNC(=O)CSc2ncnc3sc(C)c(C)c23)cc1	0	-1	1	66*	29	0	9
COc1cc(CNCCO)ccc1OCCc1ccccc1	-1	-2	0	0	nt	nt	nt
Cc1c(Cl)cccc1NC(=O)c1cc(-c2ccccc2O)n[nH]1	9	3	27	15	nt	nt	nt
CC(Sc1ccc(Cl)cc1)C(=O)Nc1ccc(S(=O)(=O)N2CCOCC2)cc1 (centres undefined)	-8	1	10	-3	nt	nt	nt
Cc1c(-c2ccccc2)sc2nc[nH]c(=S)c12	0	-3	0	-3	nt	nt	nt
O=C(Nc1ccc2ccccc2c1)[C@@H]1C[C@H]1[C@@H](NP(=O)(c1ccccc1)c1ccccc1)c1ccccc1	-1	-1	0	59*	11	-1	-13
CCC(C)Sc1ccc(-c2nc3ccc(C)cn3c2NCc2ccccc2)cc1 (centres undefined)	-18	-47	22	47*	24	1	6
COc1ccc(CNC(=O)CN2C(=O)NC(C)(c3cccc4ccccc34)C2=O)cc1OC (centres undefined)	1	-1	-1	0	nt	nt	nt
CCCN(C(=O)c1ccc(S(=O)(=O)N2CCCC2)cc1)C1CCS(=O)(=O)C1 (centres undefined)	2	-2	-1	-15	nt	nt	nt
Cc1cccc(CN2CCN(C3CN(Cc4cn(Cc5cccc(Cl)c5)nn4)S(=O)(=O)C3)CC2)c1 (centres undefined)	nt	-2	-1	4	nt	nt	nt
CCOC(=O)C1CCN(C(=O)/C=C/c2ccc(OC)cc2)CC1	0	0	-2	87*	75*	0	-5
CCCCCCCn1ccc(=N)cc1	-7	1	3	0	nt	nt	nt
C=CCn1c(SCC(=O)NNC(=O)Nc2ccc(C)cc2)nnc1-c1ccccc1	0	1	2	48*	8	-1	-10
O=C1CC(C(=O)NC2CCCCC2)C2(CCCCC2)O1 (centres undefined)	-1	-2	0	0	nt	nt	nt
SMILES	GRIN3A LBD mod	SENP1 FRET inh	MPTP block	EBI2 block	EBI2 antag conf	EBI2 ag	bGal counter
Nc1nc(N)c(N=Nc2ccc(Cl)cc2)c(=O)[nH]1	1	-3	0	3	nt	nt	nt
Cc1ccc(C2=NS(=O)(=O)N(C)C(C(=O)NC(C)c3ccccc3)=C2)cc1 (centres undefined)	2	-1	-2	40*	19	1	5
CC(=O)c1nn(-c2cccc(C)c2)cc1C(=O)c1cccc(Br)c1	0	-79	3	0	nt	nt	nt
O=C(NCCc1ccc(Cl)cc1)C1CCN(S(=O)(=O)N2CCCC2)CC1	1	2	0	29	nt	nt	nt
COc1cc2c(cc1OC)C(c1ccc(-c3ccc(Cl)cc3Cl)o1)=NCC2	2	-18	2	74*	66*	-1	-17
COc1ccc2cc(C(=O)N3CCN(c4ccc(F)cc4)CC3)[nH]c2c1	-1	-41	-1	64*	50*	-1	-16
NS(=O)(=O)c1ccc(N/N=C/c2ccc(O)cc2O)c([N+](=O)[O-])c1	30*	6	5	43*	18	-2	2
O=C(COc1ccc2ccccc2c1)Nc1ccc(S(=O)(=O)N2CCCCCC2)cc1	0	-7	7	56*	12	1	9
O=C(c1cc2cc(Cl)ccc2[nH]1)N1CCN(C(=O)c2ccco2)CC1	4	-2	-2	73*	49	-1	-7
CCOC(=O)C1CCCN(C2=NC(=O)/C(=C/c3ccc(OC)cc3)S2)C1 (centres undefined)	-1	-1	1	61*	38	1	-2
Cc1cc(C)n2nc(C(=O)N/N=C/C=C/c3ccccc3)nc2n1	2	2	0	-1	nt	nt	nt
O=C(CCc1c[nH]c2ccccc12)NCCc1ccc(Cl)cc1	-8	1	2	49*	29	0	7
CCN1CCN(C(=O)/C=C/c2ccc(OC)cc2)CC1	-5	3	0	88*	74*	2	7
Cc1c(NC(=S)NC(=O)c2sc3ccccc3c2Cl)cccc1C(=O)O	2	-18	-2	-7	nt	nt	nt
C=CCOc1ccc(C(=O)/C=C2/C(=O)Nc3ccccc32)cc1	0	2	0	59*	52*	-1	-9
N#CC1(Nc2ccc3ccccc3c2)CCCC1	0	-10	1	-5	nt	nt	nt
Cc1cccc(NC(=S)NNC(=O)c2ccccc2Br)c1	-3	3	4	6	nt	nt	nt
O=C(COc1ccc2ccccc2c1Br)N1CCN(c2ccccn2)CC1	-8	0	-2	52*	7	1	4

High-throughput results (PubChem BioAssay)
